The record followed here is ChEMBL document CHEMBL1150854, “New prenylated bi- and tricyclic phloroglucinol derivatives from Hypericum papuanum” (J Nat Prod, 2001).

Converted amounts (≈) assume the structure as drawn. The source made the active and inactive calls. The rule behind the calls is not given here.

One assay relates to KB. As to the kind of experiment: Cytotoxicity against human KB cells. Type of assay: functional, cell-based. The method, boiled down:
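KB cells (ATCC CCL 17, human nasopharyngeal carcinoma), run by the method of earlier published work. Each test done at least in triplicate. Value given as IC50 in μg/mL. Podophyllotoxin served as positive control.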

The next assay has as its system Bacillus cereus. Description: Antibacterial activity against Bacillus cereus ATCC 10702 by doubling dilution method. Type of assay: functional. An outline of the steps: (§1)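 Doubling (twofold) broth dilution of pure compounds, modified from an earlier published procedure. Gram-positive strains: B. cereus ATCC 10702, S. epidermidis ATCC 12228, M. luteus ATCC 9341. Read-out is MIC in μg/mL. Chloramphenicol served as positive control.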

Assay [1] relates to Staphylococcus epidermidis. Description: Antibacterial activity against Staphylococcus epidermidis ATCC 12228 by doubling dilution method. Type of assay: functional. An outline of the steps:
as §1

In the next assay the test system is Micrococcus luteus. As to the kind of experiment: Antibacterial activity against Micrococcus luteus ATCC 9341 by doubling dilution method. Type of assay: functional. The method, boiled down: as §1
The mark [2] stands for this setting: Bacillus cereus, ATCC 10702, read-out: MIC.
Where [3] appears, read: Staphylococcus epidermidis, ATCC 12228, read-out: MIC.
The mark [4] stands for this setting: Homo sapiens, KB, read-out: IC50.

As usually defined, the IC50 is the midpoint of a concentration-inhibition curve. As a reminder, the MIC is the lowest concentration that inhibits growth of the organism. `CC(C)=CC[C@@H]1C[C@@]2(C)C(=O)[C@](CC=C(C)C)(C(=O)C(C(=O)C(C)C)=C2O)C1(C)C` (stereo in doubt; 8): in the assay with KB (kb), the IC50 was 3.2 mg/L (≈ 7.72 µM). Besides, the MIC in the assay on Bacillus cereus (setting [2]) came to 8 mg/L (≈ 19.3 µM); in assay [1] (setting [3]) it was 8 mg/L (≈ 19.3 µM); with Micrococcus luteus, 16 mg/L (≈ 38.6 µM).
Regarding `CC(C)=CCC1(C)C(=O)C(C(=O)C(C)C)=C(O)C2=C1OC(C)(C)C=C2` (stereo in doubt; 7a) [HYPERGUINONE B], the IC50 in the assay on KB (setting [4]) worked out at 13 mg/L (≈ 37.7 µM). Also, the MIC in the assay with Bacillus cereus (setting [2]) was determined as 32 mg/L (≈ 92.9 µM).
With `CCC(=O)C1=C(O)C2=C(OC(C)(C)C=C2)C(C)(CC=C(C)C)C1=O` (stereo in doubt; 6) [HYPERGUINONE A], the MIC (in the assay with Bacillus cereus; in assay [1]) was 32 mg/L (≈ 96.8 µM) throughout.
For the compound `CCC(C)C(=O)[C@]12C(=O)C3=C(OC(C)(C)C=C3)[C@](C)(C[C@@H](CC=C(C)C)C1(C)C)C2=O` (stereo partly specified) [PAPUAFORIN C], the IC50 in the assay with KB (setting [4]) came out at 4.9 mg/L (≈ 11.5 µM). In addition, the MIC with Bacillus cereus (setting [2]) came to 64 mg/L (≈ 150 µM); in the assay on Micrococcus luteus, 32 mg/L (≈ 75 µM). Moreover, the result in assay [1] was inactive.
As to `CC(C)=CCC1(C)C(=O)C(C(=O)C(C)C)=C(O)C2=C1OC(C)(C)C=C2` (stereo in doubt; 7), in assay [1], the outcome was inactive.
Consider `CC(C)=CCC[C@@]1(C)[C@H](CC=C(C)C)C[C@]2(C)C(=O)[C@@]1(C(=O)C(C)C)C(=O)C1=C2OC(C)(C)C=C1` [PAPUAFORIN E], for which the IC50 with KB (setting [4]) was 5.6 mg/L (≈ 11.6 µM). Moreover, the MIC came out at 64 mg/L (≈ 133 µM) in the assay with Bacillus cereus (setting [2]) and 32 mg/L (≈ 66.6 µM) in assay [1] (setting [3]).
For the compound `O=C(N[C@H](CO)[C@H](O)c1ccc([N+](=O)[O-])cc1)C(Cl)Cl` [CHLORAMPHENICOL], the MIC in the assay on Bacillus cereus (setting [2]) turned out to be 2 mg/L (≈ 6.19 µM); in assay [1] (setting [3]), 4 mg/L (≈ 12.4 µM); against Micrococcus luteus, 2 mg/L (≈ 6.19 µM).
With `CC(C)=CC[C@@H]1C[C@]2(C)C(=O)[C@@](C(=O)C(C)C)(C(=O)C3=C2OC(C)(C)C=C3)C1(C)C` [PAPUAFORIN A], the IC50 with KB (setting [4]) came out at 7.5 mg/L (≈ 18.2 µM). The MIC in the assay on Bacillus cereus (setting [2]) worked out at 64 mg/L (≈ 155 µM). For the same compound, the outcome in assay [1] was inactive.
Regarding `CCC(C)C(=O)[C@]12C(=O)C3=C(OC(C)(C)C=C3)[C@](C)(C[C@@H](CC=C(C)C)[C@]1(C)CCC=C(C)C)C2=O` (stereo partly specified) [PAPUAFORIN D], the IC50 in the assay with KB (setting [4]) came to 6.6 mg/L (≈ 13.3 µM). The MIC in the assay on Bacillus cereus (setting [2]) was found to be 128 mg/L (≈ 259 µM). In addition, the outcome in assay [1] was inactive.
Consider `CC(C)=CCC1(C)C(=O)C(C(=O)C(C)C)=C(O)C2=C1OC(C)(C)C=C2` (stereo in doubt; 7a), for which the result in assay [1] was inactive.
For the compound `CC(C)=CCC1(C)C(=O)C(C(=O)C(C)C)=C(O)C2=C1OC(C)(C)C=C2` (stereo in doubt; 7) [HYPERGUINONE B], in the assay on KB (kb), the IC50 amounted to 13 mg/L (≈ 37.7 µM). For the same compound, the MIC in the assay with Bacillus cereus was 32 mg/L (≈ 92.9 µM).
As for `CCC(=O)C1=C(O)C2=C(OC(C)(C)C=C2)C(C)(CC=C(C)C)C1=O` (stereo in doubt; 6a) [HYPERGUINONE A], the MIC (in the assay with Bacillus cereus (setting [2]); in assay [1] (setting [3])) was 32 mg/L (≈ 96.8 µM) each time.
Regarding `COc1cc([C@@H]2c3cc4c(cc3[C@H](O)[C@H]3COC(=O)[C@H]23)OCO4)cc(OC)c1OC` [PODOFILOX], the IC50 in the assay with KB (setting [4]) was 0.006 mg/L (≈ 0.0145 µM).
